DENV2 CPE rescue – protects cells from dengue virus 2 cytopathic effect | DENV2-infected cells, cytopathic effect rescue, plate reader | CPE inhibition, % at 9.99 µM | 1.7% of 350,000 active; in the data active = CPE inhibition above about 20%, passing the limit was not always enough; inconclusive = no clear call, values can overlap the other calls; tested in BHK-21 cells;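 note: 0% = median of neutral control wells and 100% = median of positive control wells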
SIRT5 block – blocks human SIRT5 desuccinylation of peptide; Purified SirT5, succinyl-peptide AMC, trypsin-coupled fluorescence; 1.1% of 330,000 active; inhibition, % at 15 µM; in the data active = inhibition above about 15%; inconclusive = no clear call, values can overlap the other calls
Target sequence (Q9NXA8 whole entry, looked up): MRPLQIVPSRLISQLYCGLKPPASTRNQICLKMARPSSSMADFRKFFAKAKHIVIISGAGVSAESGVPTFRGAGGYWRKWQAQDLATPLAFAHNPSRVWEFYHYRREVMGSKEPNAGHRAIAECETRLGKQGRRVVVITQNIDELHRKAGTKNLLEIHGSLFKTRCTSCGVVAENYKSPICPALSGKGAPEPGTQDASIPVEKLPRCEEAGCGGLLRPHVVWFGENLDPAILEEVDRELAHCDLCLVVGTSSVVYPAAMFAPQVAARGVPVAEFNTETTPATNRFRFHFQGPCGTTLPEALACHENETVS
C2C12 statin – suppression of simvastatin myotoxicity; 0.78% of 330,000 active; rescue of ATP level, % at 7.49 µM; C2C12 myotubes + simvastatin, ATP luminescence, 48 h; scaled: DMSO 0, geranylgeraniol control 100;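 active = mean ATP rescue above about 67%, or every replicate alone reaching that limit, limit read from the data, passing the limit was not always enough; inconclusive = no clear call, values can overlap the other calls; inactive = mean under the limit and some replicate under it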;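 note: myotubes were challenged with 10 µM simvastatin during compound exposure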
PGC1a acetyl inh – PGC1a acetylation modulation, inhibitor mode; U2OS PGC1a acetylation, AlphaScreen anti-acetyl-lysine; with virally co-expressed GCN5 acetyltransferase; inhibition, % at 15.6 µM; AID 651687; 0.17% of 350,000 active;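 active = every replicate shows inhibition of at least 40%; inconclusive = mean inhibition at least 40% but some replicate below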;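 note: 0% = neutral control wells and 100% = positive control wells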
S100A4 inh HTS – blocks human S100A4 binding to myosin IIA peptide | P26447 | AID 652163 | 0.14% of 360,000 active | S100A4/TAMRA-MyoIIA peptide fluorescence polarization | inhibition, % at 10.7 µM;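 active = mean inhibition of at least 70% across replicates, with every replicate also reaching that level; inconclusive = mean inhibition reaches 70% but some replicates fall short; inactive = mean inhibition below 70%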
Target sequence (P26447 whole entry, looked up): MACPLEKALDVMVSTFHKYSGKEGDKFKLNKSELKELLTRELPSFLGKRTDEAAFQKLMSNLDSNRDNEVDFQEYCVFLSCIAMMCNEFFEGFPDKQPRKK
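Test system: S100A4 monomer protein. Medium: HEPES buffer with Ca2+, pH 7.2. Reagent: fluorescent myosin IIA peptide, 5 nM. Compound dosing: single-point compound testing. Timing: 5 min between mix addition and reading. Benchmarks: DMSO neutral and TFP positive wells.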
* hit, by the source's call; ? = inconclusive; / = no result shown. A selection: hits, their analogues and other compounds. The true share with any hit is near 2.9%.

SMILES	DENV2 CPE rescue	SIRT5 block	C2C12 statin	PGC1a acetyl inh	S100A4 inh HTS
Cc1ccc(/C(O)=C2\C(=O)C(=O)N(C)C2c2ccccc2)cc1 (stereo unspecified)	39.4*	/	26.6	2.9	-4.0
COCc1cn(CC[C@H]2CC[C@H](NC(=O)Nc3c(C)noc3C)[C@@H](CO)O2)nn1	6.3	3.4	-6.5	-7.1	0.2
CC(=O)c1cccc(NC(=S)N2CCN(S(=O)(=O)c3ccccc3)CC2)c1	68.9*	-0.5	0.4	/	-4.4
CO/N=C/C(c1ncc(C(F)(F)F)cc1Cl)S(=O)(=O)c1ccccc1 (stereo unspecified)	9.2	-0.5	-7.5	-3.5	7.6
C[C@@H]1CCCCO[C@@H](CN(C)C(=O)Nc2ccc3c(c2)OCO3)[C@H](C)CN([C@@H](C)CO)C(=O)c2cc(NC(=O)Nc3ccc4c(c3)OCO4)ccc2O1	6.5	6.2	/	1.1	1.7
COc1cccc(S(=O)(=O)N[C@H]2C=C[C@@H](CC(=O)NC3Cc4ccccc4C3)O[C@@H]2CO)c1	4.8	-2.5	2.4	-8.8	-3.1
Cc1ccc(S(=O)(=O)N(C)C[C@H]2Oc3cc(-c4cccc(F)c4)ccc3S(=O)(=O)N([C@@H](C)CO)C[C@@H]2C)cc1	-8.4	?	12.4	-14.5	5.0
COc1ccc(OC)c(NC(=O)C2CCN(S(=O)(=O)c3cccs3)CC2)c1	/	/	-44.0	5.2	/
CN1C[C@H]2[C@@H](c3ccccc31)[C@H](CO)N2C(=O)c1ccccn1	28.0*	-2.2	-2.2	3.7	-5.6
COc1ccc(OC)c(S(=O)(=O)Nc2cc3c4c(c2)CCN4C(=O)CC3)c1	-2.8	-1.4	8.9	/	0.0
O=C1N=c2ccccc2=C1c1sc(=S)n(-c2ccc(O)cc2)c1O	-6.2	-8.8	3.2	-13.2	5.5
CC(C)(C)c1ccc(S(=O)(=O)NC(=O)C2(C)CCN2C(=O)C2CCCCC2)cc1 (stereo unspecified)	4.2	19.2*	-2.2	-29.5	-0.9
C[C@H]1CN([C@@H](C)CO)C(=O)c2cccc(N(C)C)c2O[C@@H]1CN(C)Cc1ccncc1	-8.6	0.8	-21.8	0.5	3.0
COc1ccccc1C#Cc1ccc2c(c1)[C@@H]1[C@@H](CCN1C(=O)c1ccccc1)[C@H](CO)N2	45.1*	14.7	/	/	-22.8
CN(C)S(=O)(=O)c1ccc(S(=O)(=O)N(CC(=O)Nc2ccccc2)CC2CCCO2)cc1 (stereo unspecified)	/	/	85.3*	-6.9	/
CC(C)CC#Cc1ccc2c(c1)O[C@H](CN(C)C(=O)Nc1ccccc1)[C@@H](C)CN([C@@H](C)CO)S2(=O)=O	8.7	4.4	-16.7	-6.4	-1.4
Cc1ccc(CSCC(=O)N2CCOCC2)cc1	/	/	104.2*	11.2	/
O=c1oc2cc(OCc3c(F)c(F)c(F)c(F)c3F)ccc2cc1-c1ccccn1	14.5	-8.1	/	/	-1.3
CCOC(=O)c1cn(CC)c2cc3c(cc2c1=O)OCO3	24.7*	-0.6	1.1	1.9	0.7
CCC(C)(CCNC(=O)Cc1ccccc1)c1ccccc1OC (stereo unspecified)	-6.2	-3.4	121.1*	-6.7	-2.2
CO[C@@H]1CN(C)C(=O)c2ccc(NC(=O)NC(C)C)cc2OC[C@@H](C)N(CCC(F)(F)F)C[C@H]1C	-6.9	4.0	1.8	12.0	7.2
COc1ccccc1NC(=O)N[C@@H]1CC[C@@H](CCNS(=O)(=O)c2ccccc2)O[C@H]1CO	13.1	0.3	-2.3	-2.3	-5.0
CNC[C@H]1Oc2c(NC(=O)c3ccncc3)cccc2C(=O)N([C@@H](C)CO)C[C@H]1C	38.5*	-1.7	-29.8	3.3	2.4
CN(C)C(=O)C[C@@H]1CC[C@H](NS(=O)(=O)c2ccccc2)[C@@H](CO)O1	-3.0	2.6	1.4	-2.4	0.9
COc1ccc(CN(C)C[C@H]2Oc3c(NS(=O)(=O)c4ccc(C)cc4)cccc3C(=O)N([C@H](C)CO)C[C@H]2C)cc1	-2.9	-4.5	-21.4	-1.9	-0.9
SMILES	DENV2 CPE rescue	SIRT5 block	C2C12 statin	PGC1a acetyl inh	S100A4 inh HTS
COc1ccc(S(=O)(=O)Nc2ccc3c(c2)CC(=O)N([C@H](C)CO)C[C@@H](C)[C@@H](CN(C)Cc2ccc(Oc4ccccc4)cc2)O3)cc1	1.9	16.1*	23.0	-7.3	-14.2
Cc1ccccc1CSc1nnc(-c2ccco2)n1Cc1ccco1	/	/	/	98.7*	/
CO[C@H]1CN(C)C(=O)c2cc(NC(C)=O)ccc2OC[C@@H](C)N(Cc2cc(F)ccc2F)C[C@@H]1C	-1.5	-4.3	-17.2	1.5	-5.2
Cc1cc(NC(=O)CCC(=O)N(Cc2ccccc2)C(C(=O)NC2CCCC2)c2ccco2)no1 (stereo unspecified)	-1.5	77.8*	1.9	-5.3	-4.0
COCC(=O)N(C)C[C@@H]1Oc2ncc(-c3ccc(F)cc3)cc2C(=O)N([C@@H](C)CO)C[C@@H]1C	-9.9	2.5	1.7	18.4	2.9
COc1cccc(S(=O)(=O)N[C@H]2CC[C@H](CCNC(=O)Cc3ccncc3)O[C@@H]2CO)c1	-1.8	15.8*	-1.6	-4.2	3.3
N#C[C@H]1[C@H](c2ccccc2)[C@H](CO)N1C(=O)Cc1ccccc1	-2.0	-1.5	5.7	-6.4	17.3
COc1ccc(S(=O)(=O)Nc2ccc3c(c2)C(=O)N([C@H](C)CO)C[C@H](C)[C@H](CN(C)S(=O)(=O)c2ccc(F)cc2)OCCCC[C@H](C)O3)cc1	-2.0	14.0	107.4*	-20.1	6.8
COCCn1c(C)cc(C(=O)CSc2nc3ccccc3c(=O)n2Cc2ccco2)c1C	22.9*	-4.5	-25.8	15.2	3.5
O=c1oc2cc(OCc3ccc(F)cc3F)ccc2cc1-c1ccccn1	/	/	129.5*	2.7	/
O=C(c1cccc(F)c1)N1CCCCN2[C@H](CO)[C@H](c3ccc(-c4ccccc4)cc3)[C@H]2C1	40.9*	-2.1	/	-16.9	-4.1
CCCC(=O)Nc1ccc2c(c1)C(=O)N(C)C[C@@H](OC)[C@H](C)CN(C(=O)CC)[C@H](C)CO2	/	/	-1.2	-3.6	/
O=C(Nc1cc(F)ccc1F)N[C@@H]1CC[C@H](CCNC(=O)c2cnccn2)O[C@@H]1CO	34.4*	-2.5	-10.3	-9.2	0.0
CC(C)NC(=O)N[C@@H]1C=C[C@@H](CC(=O)NCCN2CCCC2)O[C@H]1CO	-3.8	-3.3	-1.1	0.7	7.5

Source: PubChem
